Test results from article PMC3210016 (Cancer research, 2010).

Key:
HCC2429 cells [1] = experiment: Apoptosis screen of peptide library; type: cell-based, human; details: representative experiment, Figure 1A, quadruplicate
Outline: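 A library of 155 peptides (5–15 residues) spanning the 34 EGF-like repeats of the Notch3 ECD was screened. HCC2429 and HeLa cells were seeded at 3,000 cells per well in 384-well format. Annexin V Alexa Fluor 680 (1:2,200 in RPMI) and peptide solution (0.1 mg/ml in RPMI before addition) were added. After overnight incubation, fluorescence was read on an FMAT 8100 HTS system, in quadruplicate per peptide.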

HCC2429 cells [2] = experiment: Apoptosis assay; type: cell-based, human; details: HCC2429, 24 hours, serum-free RPMI, flow cytometry; Figure 2D
Outline: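 HCC2429 cells were exposed for 24 hours in serum-free RPMI to Notch3 ECD-derived peptides or peptide–Fc fusion proteins. The concentration was not given. Apoptotic fraction was measured with an Annexin V-FITC kit on a flow cytometer, with a γ-secretase inhibitor as positive control. Comparisons used the Wilcoxon rank-sum test, with significance at P < 0.05.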

Row | Substance | Induction of apoptosis (fluorescence, FMAT 8100 HTS) (HCC2429 cells [1]) | Apoptosis (Annexin V-FITC) (HCC2429 cells [2])
1 | CATAV [Peptide N102] | induced apoptosis | 
2 | CVCVNGWTGES [Peptide N17] |  | highest apoptotic activity
3 | CLNGGS [Peptide N132] | induced apoptosis | 
4 | CFHGAT [Peptide N103] | induced apoptosis | 
